Experiments:
[1] = tested on: B16; assay: Cytotoxicity against mouse B16 cells by MTT assay; format: functional, cell-based
[2] = Growth inhibition of human UO31 cells after 48 hrs by SRB assay; format: functional; conditions: UO-31, 48 h
[3] = tested on: TK-10; assay: Growth inhibition of human TK10 cells after 48 hrs by SRB assay; format: functional; conditions: TK-10, 48 h
[4] = Growth inhibition of human RXF393 cells after 48 hrs by SRB assay; format: functional; conditions: RXF 393, 48 h
[5] = tested on: SN12C; assay: Growth inhibition of human SN12C cells after 48 hrs by SRB assay; format: functional
[6] = tested on: ACHN; assay: Growth inhibition of human ACHN cells after 48 hrs by SRB assay; format: functional
[7] = tested on: CAKI-1; assay: Growth inhibition of human CAKI-1 cells after 48 hrs by SRB assay; format: functional; conditions: CAKI-1, 48 h
[8] = tested on: 786-0; assay: Growth inhibition of human 786-0 cells after 48 hrs by SRB assay; format: functional; conditions: 786-0, 48 h
[9] = tested on: A498; assay: Growth inhibition of human A498 cells after 48 hrs by SRB assay; format: functional; conditions: A498, 48 h
[10] = tested on: SK-OV-3; assay: Growth inhibition of human SKOV3 cells after 48 hrs by SRB assay; format: functional; conditions: SK-OV-3, 48 h
[11] = tested on: OVCAR-8; assay: Growth inhibition of human OVCAR8 cells after 48 hrs by SRB assay; format: functional; conditions: OVCAR-8, 48 h
[12] = Growth inhibition of human OVCAR4 cells after 48 hrs by SRB assay; format: functional; conditions: OVCAR-4, 48 h
[13] = Growth inhibition of human OVCAR5 cells after 48 hrs by SRB assay; format: functional; conditions: OVCAR-5, 48 h
[14] = tested on: OVCAR-3; assay: Growth inhibition of human OVCAR3 cells after 48 hrs by SRB assay; format: functional; conditions: OVCAR-3, 48 h
[15] = tested on: IGROV-1; assay: Growth inhibition of human IGROV1 cells after 48 hrs by SRB assay; format: functional; conditions: IGROV-1, 48 h
[16] = Growth inhibition of human UACC257 cells after 48 hrs by SRB assay; format: functional; conditions: UACC-257, 48 h
[17] = tested on: UACC-62; assay: Growth inhibition of human UACC62 cells after 48 hrs by SRB assay; format: functional; conditions: UACC-62, 48 h
[18] = tested on: SK-MEL-5; assay: Growth inhibition of human SK-MEL-5 cells after 48 hrs by SRB assay; format: functional; conditions: SK-MEL-5, 48 h
[19] = tested on: SK-MEL-2; assay: Growth inhibition of human SK-MEL-2 cells after 48 hrs by SRB assay; format: functional; conditions: SK-MEL-2, 48 h
[20] = tested on: SK-MEL-28; assay: Growth inhibition of human SK-MEL-28 cells after 48 hrs by SRB assay; format: functional; conditions: SK-MEL-28, 48 h
[21] = tested on: M14; assay: Growth inhibition of human M14 cells after 48 hrs by SRB assay; format: functional; conditions: M14, 48 h
[22] = tested on: LOX IMVI; assay: Growth inhibition of human LOXIMVI cells after 48 hrs by SRB assay; format: functional
[23] = tested on: Malme-3M; assay: Growth inhibition of human MALME-3M cells after 48 hrs by SRB assay; format: functional
[24] = tested on: U-251; assay: Growth inhibition of human U251 cells after 48 hrs by SRB assay; format: functional; conditions: U-251, 48 h
[25] = tested on: SNB-75; assay: Growth inhibition of human SNB75 cells after 48 hrs by SRB assay; format: functional; conditions: SNB-75, 48 h
[26] = Growth inhibition of human SF539 cells after 48 hrs by SRB assay; format: functional; conditions: SF-539, 48 h
[27] = tested on: SNB-19; assay: Growth inhibition of human SNB19 cells after 48 hrs by SRB assay; format: functional; conditions: SNB-19, 48 h
[28] = tested on: SF-295; assay: Growth inhibition of human SF295 cells after 48 hrs by SRB assay; format: functional; conditions: SF-295, 48 h
[29] = tested on: SF-268; assay: Growth inhibition of human SF268 cells after 48 hrs by SRB assay; format: functional; conditions: SF-268, 48 h
[30] = tested on: SW-620; assay: Growth inhibition of human SW620 cells after 48 hrs by SRB assay; format: functional; conditions: SW-620, 48 h
[31] = tested on: KM12; assay: Growth inhibition of human KM12 cells after 48 hrs by SRB assay; format: functional; conditions: KM12, 48 h
[32] = tested on: HT-29; assay: Growth inhibition of human HT-29 cells after 48 hrs by SRB assay; format: functional; conditions: HT-29, 48 h
[33] = tested on: HCT-15; assay: Growth inhibition of human HCT15 cells after 48 hrs by SRB assay; format: functional; conditions: HCT-15, 48 h
[34] = Growth inhibition of human HCC2998 cells after 48 hrs by SRB assay; format: functional; conditions: HCC 2998, 48 h
[35] = tested on: HCT-116; assay: Growth inhibition of human HCT116 cells after 48 hrs by SRB assay; format: functional; conditions: HCT-116, 48 h
[36] = tested on: COLO 205; assay: Growth inhibition of human COLO205 cells after 48 hrs by SRB assay; format: functional; conditions: COLO 205, 48 h
[37] = tested on: NCI-H522; assay: Growth inhibition of human NCI-H522 cells after 48 hrs by SRB assay; format: functional; conditions: NCI-H522, 48 h
[38] = tested on: NCI-H460; assay: Growth inhibition of human NCI-H460 cells after 48 hrs by SRB assay; format: functional; conditions: NCI-H460, 48 h
[39] = tested on: NCI-H322M; assay: Growth inhibition of human NCI-H322M cells after 48 hrs by SRB assay; format: functional
[40] = tested on: NCI-H23; assay: Growth inhibition of human NCI-H23 cells after 48 hrs by SRB assay; format: functional; conditions: NCI-H23, 48 h
[41] = tested on: NCI-H226; assay: Growth inhibition of human NCI-H226 cells after 48 hrs by SRB assay; format: functional; conditions: NCI-H226, 48 h
[42] = Growth inhibition of human HOP92 cells after 48 hrs by SRB assay; format: functional; conditions: HOP-92, 48 h
[43] = Growth inhibition of human EKVX cells after 48 hrs by SRB assay; format: functional
[44] = tested on: HOP-62; assay: Growth inhibition of human HOP62 cells after 48 hrs by SRB assay; format: functional; conditions: HOP-62, 48 h
[45] = tested on: A549; assay: Growth inhibition of human A549 cells after 48 hrs by SRB assay; format: functional; conditions: A549, 48 h
[46] = tested on: RPMI-8226; assay: Growth inhibition of human RPMI8226 cells after 48 hrs by SRB assay; format: functional; conditions: RPMI-8226, 48 h
[47] = tested on: SR; assay: Growth inhibition of human SR cells after 48 hrs by SRB assay; format: functional
[48] = tested on: MOLT-4; assay: Growth inhibition of human MOLT4 cells after 48 hrs by SRB assay; format: functional; conditions: MOLT-4, 48 h
[49] = tested on: K562; assay: Growth inhibition of human K562 cells after 48 hrs by SRB assay; format: functional; conditions: K562, 48 h
[50] = tested on: CCRF-CEM; assay: Growth inhibition of human CCRF-CEM cells after 48 hrs by SRB assay; format: functional
[51] = tested on: HL-60(TB); assay: Growth inhibition of human HL-60(TB) cells after 48 hrs by SRB assay; format: functional; conditions: HL-60, 48 h
[52] = tested on: Paracentrotus lividus; assay: Antimitotic activity against sea urchin embryo free-swimming blastula model assessed as embryo spinning compound treated at 8 to 10 hrs post-fertilization measured after 0.25 to 20 hrs; format: functional, Blastula stage
[53] = tested on: Paracentrotus lividus; assay: Antimitotic activity against sea urchin embryo model assessed as cleavage arrest of fertilized egg compound treated at 8 to 20 mins post-fertilization and 45 to 55 mins prior to first mitotic cycle completion measured 2.5 to 5.5 hrs post-fertilization; format: functional
In short: (§1)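 Fertilized eggs are exposed 8–20 min after fertilization to 2-fold decreasing concentrations. Stocks are 10 mM in DMSO, then diluted 10-fold in 95% EtOH; final DMSO is at most 0.05% and EtOH at most 1%. Embryos are kept as a monolayer, up to 2000 embryos/mL, in filtered seawater at room temperature. The value is the threshold concentration giving cleavage alteration, embryo death before hatching or full mitotic arrest. Duplicates were run.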

[54] = tested on: Paracentrotus lividus; assay: Antimitotic activity against sea urchin embryo model assessed as cleavage alteration of fertilized egg compound treated at 8 to 20 mins post-fertilization and 45 to 55 mins prior to first mitotic cycle completion measured 2.5 to 5.5 hrs post-fertilization; format: functional; in short: as §1

## COc1cc(/C=C\c2ccc(N)cc2)cc(OC)c1OC
[1]
  IC50: 56000 nM

## COc1ccc(/C=C\c2cc(OC)c(OC)c(OC)c2)cc1O [COMBRETASTATIN A4]
[2]
  GI50: 19 nM
[3]
  GI50: 100 nM
[4]
  GI50: 2 nM
[5]
  GI50: 6 nM
[6]
  GI50: 6 nM
[7]
  GI50: 26 nM
[8]
  GI50: 100 nM
[9]
  GI50: 6 nM
[10]
  GI50: 59 nM
[11]
  GI50: 3 nM
[12]
  GI50: 14 nM
[13]
  GI50: 100 nM
[14]
  GI50: 2 nM
[15]
  GI50: 15 nM
[16]
  GI50: 3 nM
[17]
  GI50: 6 nM
[18]
  GI50: 4 nM
[19]
  GI50: 4 nM
[20]
  GI50: 8 nM
[21]
  GI50: 3 nM
[22]
  GI50: 3 nM
[23]
  GI50: 20 nM
[24]
  GI50: 4 nM
[25]
  GI50: 8 nM
[26]
  GI50: 3 nM
[27]
  GI50: 4 nM
[28]
  GI50: 4 nM
[29]
  GI50: 6 nM
[30]
  GI50: 3 nM
[31]
  GI50: 5 nM
[32]
  GI50: 100 nM
[33]
  GI50: 4 nM
[34]
  GI50: 63 nM
[35]
  GI50: 3 nM
[36]
  GI50: 100 nM
[37]
  GI50: 2 nM
[38]
  GI50: 3 nM
[39]
  GI50: 7 nM
[40]
  GI50: 3 nM
[41]
  GI50: 4 nM
[42]
  GI50: 3 nM
[43]
  GI50: 86 nM
[44]
  GI50: 3 nM
[45]
  GI50: 16 nM
[46]
  GI50: 3 nM
[47]
  GI50: 3 nM
[48]
  GI50: 3 nM
[49]
  GI50: 2 nM
[50]
  GI50: 3 nM
[51]
  GI50: 2 nM
[52]
  EC: 0.05 µM
[53]
  EC: 0.01 µM
[54]
  EC: 0.002 µM

Reference: ChEMBL document CHEMBL3102739, “Synthesis and antiproliferative activity of conformationally restricted 1,2,3-triazole analogues of combretastatins in the sea urchin embryo model and against human cancer cell lines” (Bioorg Med Chem, 2014)
